Screening data: PubChem BioAssay, several laboratories
PMI act satM6P: human PMI activators, high substrate, primary screen, biochemical, fluorescence intensity, near-saturating mannose 6-phosphate | coupled PMI enzyme assay, resazurin fluorescence, 20 min; hits give high values; 1 = untreated enzyme, 0 = substrate-free blank | activation factor at 20 µM | 0.34% of 190,000 active | AID 1216, 2008;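 active means activation factor of 2 or more at 20 µM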
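Material: human phosphomannose isomerase with PGI, G6PDH, diaphorase coupling enzymes / Reagent: Man-6-P substrate 1.0 mM / Dosing: single compound dose of 20 µM, 1% DMSO final / Incubation: enzyme reaction with compound 20 min at room temperature / Signal: resorufin fluorescence (Ex 544/Em 590 nm) from resazurin via diaphorase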
ABCB1 block: ABCB1 efflux pump inhibitors, primary screen, cell-based, multiplex, flow cytometry, ABCG2 counter-screen | ATP-dependent translocase ABCB1 (Homo sapiens), P08183 | CCRF-Adr cells, JC-1 efflux | inhibition, % at 6.6 µM | 0.067% of 190,000 active; in the data active means inhibition above about 40%;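 further: 0% = vehicle and 100% = reference inhibitor; higher value means more JC-1 retained so stronger ABCB1 efflux block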
ABCG2 block: ABCG2 efflux pump inhibitors, primary screen, multiplex with ABCB1, IgMXP3 cells, flow cytometry; inhibition, % at 6.6 µM; Broad substrate specificity ATP-binding cassette transporter ABCG2 (Homo sapiens), Q9UNQ0; 0.1% of 190,000 active; JC-1 efflux; AID 1325, 2008;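 active means inhibition above 80%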;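 further: 0% = DMSO and 100% = nicardipine control wells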
Target sequence (Q9UNQ0 whole entry, looked up): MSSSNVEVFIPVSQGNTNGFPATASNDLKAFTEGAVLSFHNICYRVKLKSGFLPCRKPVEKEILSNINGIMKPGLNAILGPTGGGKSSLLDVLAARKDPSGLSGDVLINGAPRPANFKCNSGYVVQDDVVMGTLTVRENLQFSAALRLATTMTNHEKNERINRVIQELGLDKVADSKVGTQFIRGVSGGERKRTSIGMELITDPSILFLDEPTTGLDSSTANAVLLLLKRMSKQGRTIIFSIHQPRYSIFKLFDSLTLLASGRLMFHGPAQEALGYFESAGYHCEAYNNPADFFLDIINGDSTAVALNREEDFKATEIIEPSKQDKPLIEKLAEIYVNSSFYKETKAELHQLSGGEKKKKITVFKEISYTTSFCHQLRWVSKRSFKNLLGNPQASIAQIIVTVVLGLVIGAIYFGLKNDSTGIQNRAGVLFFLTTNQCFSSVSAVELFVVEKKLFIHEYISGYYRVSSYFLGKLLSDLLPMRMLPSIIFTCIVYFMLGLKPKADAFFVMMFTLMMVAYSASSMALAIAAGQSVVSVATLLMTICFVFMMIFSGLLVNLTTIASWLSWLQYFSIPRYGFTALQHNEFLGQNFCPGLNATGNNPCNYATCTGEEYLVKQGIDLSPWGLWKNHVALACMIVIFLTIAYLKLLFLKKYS
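Test system: IgMXP3 (ABCG2) plus far-red-tagged CCRF-Adr (ABCB1) cells. Reagent: JC-1 dye as substrate. Timing: 10 min exposure at 25 °C with rotation, no wash. Measured by: flow cytometric JC-1 green MFI at 530 nm. Read-out: percent efflux inhibition, scaled nicardipine 100% to DMSO 0%. Control set: nicardipine and DMSO wells.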
ROMK primary: ROMK potassium channel modulators, primary screen, cell-based, thallium flux, MLSMR library. 2% of 130,000 active. AID 1918, 2009. Tet-inducible ROMK, thallium flux fluorescence; actives lie on both sides. ATP-sensitive inward rectifier potassium channel 1 (Homo sapiens), P48048. B-score at 10 µM;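 active means signal ratio slope over the read window, or its plate-corrected B-score, at least 3 SD from the plate mean, either direction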;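 further: B-score of the F/F0 ratio slope over 7 to 12 s after thallium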
Cl transport mod: KCC2 cotransporter modulators, thallium flux, primary screen, cell-based, HEK293 KCC2, FluoZin-2 fluorescence, MLSMR; Solute carrier family 12 member 5 (Homo sapiens), Q9H2X9; KCC2 cells, thallium flux FluoZin-2 fluorescence; AID 1456, 2008; B-score of Tl+ flux slope (higher = more flux/activation; lower = inhibition) at 10 µM; 2.2% of 190,000 active;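 active means thallium flux slope and its plate-corrected score both differing from the plate sample mean at a set confidence after two filtering rounds, in either direction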;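 further: slope of fluorescence scaled to starting intensity during 10 to 20 s after thallium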
PMI activator: activators of human PMI, primary screen, biochemical, fluorescence intensity, near-Km mannose 6-phosphate; purified human PMI, coupled resazurin fluorescence, 20 min; hits give high values; 1 = vehicle control, 0 substrate-free wells; Mannose-6-phosphate isomerase (Homo sapiens), P34949; activation factor at 20 µM; 0.005% of 190,000 active;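 active means activation factor of 2 or more at 20 µM, relative to plate controls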
KCC2 sec1: KCC2 modulators in sodium-free buffer, confirmation, cell-based, HEK293 KCC2, thallium flux, secondary assay; 15% of 3,700 active; normalised thallium flux (F/F0 slope) at 10 µM; shares compounds with Cl transport mod; FluoZin2 fluorescence; hits give high values;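 active means thallium flux slope above the same plate's solvent-only control mean plus 3 SD; inconclusive means the two replicate wells disagree; inactive means no significant difference from solvent-only control wells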
KCC2 bumet counter: thallium flux persisting under bumetanide in KCC2 cells, confirmation, counter-screen for KCC2 modulator project, cell-based, HEK293 KCC2, FluoZin2, secondary assay 3 | shares compounds with Cl transport mod | HEK293-KCC2 + bumetanide/ouabain; hits give high values | 49% of 3,700 active | normalized thallium flux at 10 µM;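 active means thallium entry rate above the same plate's blocked-transporter control wells by more than 3 SD; inconclusive means the two repeat wells disagree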;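 further: raw slope of fluorescence over initial fluorescence between 10 and 20 s after thallium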
KCC2 sec2: KCC2 modulators without ouabain present, confirmation, cell-based, HEK293 KCC2, thallium flux, FluoZin2, secondary assay 2. shares compounds with Cl transport mod. thallium flux FluoZin2 fluorescence; actives lie on both sides; F/F0 rise rate, 10–20 s post-thallium. normalized thallium flux at 10 µM. 23% of 3,700 active. AID 1715, 2009;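 active means thallium flux slope more than 3 SD above or below the plate's solvent-only control mean, mostly below; inconclusive means the two repeat wells disagreed; inactive means no significant shift from solvent-only controls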;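 further: raw slope with 0.1% DMSO as baseline and bumetanide as block control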
HEK counter1: thallium flux modulation in parental HEK cells, confirmation, counter-screen for KCC2 modulator project, cell-based, counterscreen 1. shares compounds with Cl transport mod. HEK293 parental cells, thallium flux FluoZin2, ouabain; baseline-ratio fluorescence slope, 10–20 s after thallium. thallium flux rate (normalised fluorescence) at 10 µM. 46% of 3,700 active;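 active means thallium flux rate significantly above the same plate's solvent-only control wells, beyond their mean plus 3 SD; inconclusive means the two replicate wells gave conflicting results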
KCC2 retest ouab: KCC2 inhibitors and activators, ouabain retest, confirmation, HEK-KCC2 cells. shares compounds with Cl transport mod. HEK293-KCC2, thallium flux FluoZin2 fluorescence; bidirectional: low = inhibitor, high = activator. raw Tl+ flux slope (below DMSO = inhibition, above = activation) at 10 µM. 48% of 3,700 active. AID 1717, 2009;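 active means thallium flux slope beyond 3 SD from same-plate DMSO control mean in most replicates, usually higher, sometimes lower; inconclusive means repeat tests gave conflicting results; inactive means no significant difference from controls in most replicates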;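 further: slope of initial-normalized fluorescence between seconds 10 and 20 after thallium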
HEK293 Tl flux2: native HEK Tl+ uptake effects, second counter-screen – HEK cells, counterscreen 2, counter-screen for KCC2 modulator project, confirmation; shares compounds with Cl transport mod; HEK293 parental, thallium flux FluoZin-2 fluorescence slope; thallium flux slope at 10 µM; 33% of 3,700 active; AID 1718, 2009;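 active means thallium flux slope above the same plate's solvent-control mean plus 3 SD in both duplicate wells; inconclusive means duplicate wells that disagreed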;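 further: run without ouabain in cells lacking the KCC2 cotransporter; slope of fluorescence scaled to its starting value between 10 and 20 s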
* hit, by the source's call; ? = inconclusive; . = not tested or not shown. A selection: hits, their analogues and other compounds. The true share with any hit is near 3.3%.

SMILES	PMI act satM6P	ABCB1 block	ABCG2 block	ROMK primary	Cl transport mod	PMI activator	KCC2 sec1	KCC2 bumet counter	KCC2 sec2	HEK counter1	KCC2 retest ouab	HEK293 Tl flux2
Cc1ccc(S(=O)(=O)NC(=O)Nc2cc(C)ccc2F)cc1	1	1	2	.	-11*	1	0.016	?	0.029	?	0.017	0.011
C=C/C(C)=C/CC1C(=C)CCC2C(C)(C(=O)O)CCCC12C (configuration not stated)	.	.	.	.	2.3*	.	0.0068	0.0092*	0.031	0.012*	?	0.014*
Nc1c(-c2ccccc2)cnn1-c1ccc(C(=O)O)cc1	1	0	1	-0.18	0.17	1	.	.	.	.	.	.
O=C(CSc1nc2ccccc2c(=O)n1-c1ccc(SC(F)F)cc1)Nc1ccc(N2CCOCC2)cc1	1.4	1	-1	-1.2	4.5*	1.5	0.0096	0.014*	0.03	0.01*	0.024	0.011*
COc1ccc(CCNc2cc(-c3ccccc3)nc3ncnn23)cc1	1	1	6	.	4.7*	1	0.0071	0.0043	0.027	0.0068	0.017	?
CN(CC(=O)N1CC=C(c2ccccc2)CC1)S(=O)(=O)c1ccc2c(c1)c(=O)n(C)c(=O)n2C	0.8	1	2	.	-3.9*	1	0.011	?	0.034	0.0081	0.023	0.011
Oc1ccc(Cl)cc1C1=NNC(c2ccc(Cl)cc2)C1 (configuration not stated)	1.1	-1	-2	.	3.2	1.2	.	.	.	.	.	.
S=c1[nH]nc(-c2ccco2)n1/N=C/c1ccccc1Cl	0.9	-1	-6	.	10*	0.8	0.012*	0.036*	0.037	0.018*	0.041*	0.012*
O=C(c1cnccn1)N1CCN(C/C=C/c2ccccc2)CC1	1.1	1	2	0.9	.	1.1	.	.	.	.	.	.
CC1(NC(=S)N(CCO)CCO)CCS(=O)(=O)C1 (configuration not stated)	1	0	3	.	-0.11	0.8	.	.	.	.	.	.
CCOc1ccc(/C=C2\SC(=S)NC2=O)cc1OC	1.1	0	0	-0.046	9.4*	1.1	0.013*	0.02*	?	0.016*	0.023	0.012*
O=C(Cn1cnc2c(nnn2Cc2ccccc2)c1=O)c1ccc(Cl)cc1	1	0	2	.	-4.1*	1.1	0.01	?	?	0.008	0.018*	0.011
O=C(CCN1CCCCCC1)c1ccccc1	1.2	0	1	.	0.52	1.1	.	.	.	.	.	.
CCOC(=O)c1sc(Nc2nc3c(OC)cccc3s2)nc1C	0.9	0	1	-0.059	26*	0.8	0.0082	0.012*	0.041*	0.025*	0.038*	0.018*
CCN1/C(=C/C(C)=C/c2sc3ccccc3[n+]2CC)Sc2ccccc21	1	1	-11	-1.2	-0.038	0.8	.	.	.	.	.	.
N#Cc1nc(Cc2ccccc2)oc1NCc1ccccc1Cl	1	0	1	.	-2.9*	0.9	0.0075	0.0058	0.03	0.0057*	0.016*	0.0099
O=C(NC(=S)N1CCN(C/C=C/c2ccccc2)CC1)c1c(F)cccc1F	0.9	0	1	-0.39	6.8*	0.9	0.018*	0.042*	0.03	0.015*	?	?
Cc1cccc(N2CCN(C(=O)CCS(=O)(=O)c3ccc(Br)cc3)CC2C)c1 (configuration not stated)	0.9	1	2	-0.33	0.74	0.9	.	.	.	.	.	.
Cc1cc(NC(=O)c2ccc(S(=O)(=O)N3CCCC3)cc2)nc2c1c(=O)oc1ccccc12	1.4	0	0	-0.35	.	1.4	0.0092	0.007	0.03	0.0079	0.019	?
CCc1[nH]c(=S)c(C#N)c2c1CCCC2	2.2*	1	-5	0.66	16*	1.6	0.0065	0.014*	0.031	0.017*	?	0.014*
CC(Oc1ccc(Cl)cc1Cl)c1ccnc(N)n1 (configuration not stated)	1	1	5	-0.33	-2.9*	1	0.0076	0.0046	0.028	0.007	0.018	0.0094
COc1cccc(C2=NOC(C(=O)NCc3ccccc3)C2)c1 (configuration not stated)	0.9	0	1	.	-0.051	0.9	.	.	.	.	.	.
CC(C)Cn1c(-c2ccc(Br)cc2)c[nH]c1=S	1.2	2	1	-1.5	22*	1.1	0.0067	0.028*	?	0.025*	0.029*	0.025*
O=c1ccc(N=Nc2ccccc2)ccc1O	.	.	.	.	151*	.	0.012*	0.12*	0.12*	0.11*	0.12*	0.11*
